Activity calls are given as the source filed them. The calls are words filed in the database; no cut-off is given here.
Legend:
Rattus norvegicus [1] = experiment: Antithrombotic activity in Sprague-Dawley rat model of blood stasis-induced venous thrombosis assessed as inhibition of thrombosis rate at 100 nmol/kg, sc measured after 2 hrs relative to control; type: functional
Procedure, shortened: (§1)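 Stasis/thromboplastin vena cava model in male SD rats 2 h after s.c. dosing at 30, 100 or 300 nmol/kg. Thrombus dried 24 h at 50 °C and weighed, then expressed as % of mean thrombus mass in the saline group (100% = no inhibition); n = 8-10, mean ± SEM.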

[2] = Half life in Sprague-Dawley rat at 100 nmol/kg, sc; type: ADME; settings: in vivo
Procedure, shortened: (§2)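 Plasma level read from anti-FXa activity against a standard curve built by spiking pooled rat platelet-poor plasma with graded compound. Noncompartmental analysis; n = 4-6, mean ± SEM.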

[3] = AUC (0 to infinity) in Sprague-Dawley rat at 100 nmol/kg, sc; type: ADME; parameters: time infinity, dose 100 nmol/kg, route sc; settings: in vivo; for AUC(0-inf): Sprague-Dawley, 100 nmol/kg; procedure, shortened: as §2
[4] = Cmax in Sprague-Dawley rat at 100 nmol/kg, sc; type: ADME; parameters: dose 100 nmol/kg, route sc; settings: in vivo; procedure, shortened: as §2
Plasma [5] = experiment: Anticoagulant activity in human plasma assessed as prolongation of thrombin time by measuring concentration required to double TT incubated for 3 mins by coagulometer analysis; type: functional; settings: 0.05 h
Plasma [6] = experiment: Anticoagulant activity in human plasma assessed as prolongation of activated partial thromboplastin time by measuring concentration required to double APTT incubated for 3 mins by coagulometer analysis; type: functional; settings: 0.05 h
Procedure, shortened: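 Standard human plasma (45 µL) plus sample (5 µL), 2 min at 37 °C, then APTT reagent for 3 min, then CaCl2; clotting time read on a coagulometer. Clotting time versus concentration fitted linearly; EC2.0 is the concentration doubling clotting time. Run in duplicate.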

Plasma [7] = experiment: Anticoagulant activity in human plasma assessed as prolongation of prothrombin time by measuring concentration required to double PT incubated for 3 mins by coagulometer analysis; type: functional; settings: dose 128 µg/ml, 0.05 h
[8] = Volume of distribution in Sprague-Dawley rat at 100 nmol/kg, sc; type: ADME; settings: in vivo; procedure, shortened: as §2
Plasma [9] = experiment: Anticoagulant activity in human platelet poor plasma assessed as inhibition of thrombin generation incubated for 3 mins by calibrated automated thrombogram analysis; type: functional, cell-free; settings: 0.05 h
Procedure, shortened: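 Thrombin generation triggered in human platelet-poor plasma by a phospholipid/tissue factor reagent, monitored by calibrated automated thrombogram with readings every 15 s. Total thrombin taken as area under the thrombin-time curve; IC50 from dose-response. Triplicate.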

[10] = AUC (0 to 32 hrs) in Sprague-Dawley rat at 100 nmol/kg, sc measured after 32 hrs; type: ADME, organism-based; parameters: time 32 hrs, dose 100 nmol/kg, route sc; settings: in vivo; procedure, shortened: as §2
Coagulation factor X [11] = molecular target: T1, Coagulation factor X (Homo sapiens, UniProt P00742); experiment: Inhibition of coagulation factor Xa (unknown origin) using chromogenic substrate incubated for 7 min in presence of antithrombin by absorbance based assay
Rattus norvegicus [12] = experiment: Antithrombotic activity in Sprague-Dawley rat model of blood stasis-induced venous thrombosis assessed as inhibition of thrombosis rate at 100 nmol/kg, sc measured after 1 hr relative to control; type: functional
Procedure, shortened: (§3)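 Male SD rats given 100 nmol/kg s.c.; at 1 or 3 h, anesthetized with 10% chloral hydrate ([…]). Vena cava loosely ligated, collaterals tied, 2% rabbit thromboplastin given i.v., stasis 20 s later and held 20 min. Thrombus removed, dried 24 h at 50 °C, weighed; inhibition versus saline group; n = 6, mean ± SEM.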

Rattus norvegicus [13] = experiment: Antithrombotic activity in Sprague-Dawley rat model of blood stasis-induced venous thrombosis assessed as inhibition of thrombosis rate at 30 nmol/kg, sc measured after 2 hrs relative to control; type: functional; procedure, shortened: as §1
Rattus norvegicus [14] = experiment: Antithrombotic activity in Sprague-Dawley rat model of blood stasis-induced venous thrombosis assessed as inhibition of thrombosis rate at 300 nmol/kg, sc measured after 2 hrs relative to control; type: functional; procedure, shortened: as §1
[15] = Tmax in Sprague-Dawley rat at 100 nmol/kg, sc; type: ADME; settings: in vivo; procedure, shortened: as §2
Coagulation factor X [16] = molecular target: T1, Coagulation factor X; experiment: Inhibition of heparin binding to factor 10a using chromogenic substrate incubated for 7 min by absorbance based assay
Rattus norvegicus [17] = experiment: Antithrombotic activity in Sprague-Dawley rat model of blood stasis-induced venous thrombosis assessed as inhibition of thrombosis rate at 100 nmol/kg, sc measured after 1 hr; type: functional, organism-based; procedure, shortened: as §3
[18] = Clearance in Sprague-Dawley rat at 100 nmol/kg, sc; type: ADME; settings: in vivo; procedure, shortened: as §2
Mus musculus = experiment: Antithrombotic activity in mouse model of tail-bleeding assessed as increase in blood loss at 2000 nmol/kg, sc; type: functional, organism-based
Procedure, shortened: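 Mouse tail-cut bleeding: 2000 nmol/kg s.c., tail cut 1.5 h after dosing, blood loss measured in µL; normal saline negative control; n ≥ 6, mean ± SEM, one-way ANOVA.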

Rattus norvegicus [19] = experiment: Antithrombotic activity in Sprague-Dawley rat model of blood stasis-induced venous thrombosis assessed as inhibition of thrombosis rate at 100 nmol/kg, sc measured after 3 hrs; type: functional, organism-based; procedure, shortened: as §3

T1 sequence (P00742 41-179 limits assumed): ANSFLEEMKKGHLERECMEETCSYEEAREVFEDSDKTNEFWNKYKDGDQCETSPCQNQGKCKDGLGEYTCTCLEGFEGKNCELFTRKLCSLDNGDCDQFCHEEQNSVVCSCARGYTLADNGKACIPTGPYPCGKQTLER
T1 sequence (P00742 235-488 limits assumed): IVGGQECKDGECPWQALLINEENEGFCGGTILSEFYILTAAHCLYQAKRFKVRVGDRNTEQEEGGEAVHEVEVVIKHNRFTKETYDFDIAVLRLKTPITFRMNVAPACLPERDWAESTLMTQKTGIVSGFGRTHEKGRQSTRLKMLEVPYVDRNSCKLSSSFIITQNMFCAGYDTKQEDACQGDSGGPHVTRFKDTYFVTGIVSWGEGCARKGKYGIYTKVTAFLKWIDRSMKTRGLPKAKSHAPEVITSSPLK

Row | half-life [2] [h] | Cmax [4] [ng/mL] | Vd [8] [L/kg] | IC50 (Plasma [9]) [nM] | AUC(0-t) at 32 h [10] [ng·h/mL] | IC50 (Coagulation factor X [11]) [nM] | Tmax [15] [h] | IC50 (Coagulation factor X [16]) [nM] | AUC(0-inf) [3] [ng·h/mL] | CL/F [18] [mL/min/kg] | SMILES | inhibition in vivo at 0.1 µmol/kg (Rattus norvegicus [1]) [%] | 2TT (Plasma [5]) [µg/mL] | EC (Plasma [6]) [µM] | EC (Plasma [7]) [µg/mL] | inhibition in vivo at 0.1 µmol/kg (Rattus norvegicus [12]) [%] | inhibition in vivo at 0.03 µmol/kg (Rattus norvegicus [13]) [%] | inhibition in vivo at 0.3 µmol/kg (Rattus norvegicus [14]) [%] | inhibition (Rattus norvegicus [1]) | inhibition (Rattus norvegicus [17]) | inhibition (Rattus norvegicus [14]) | other results
1 | 6.1 | 2040 | 0.058 | 12200 | 17600 | 141 | 2 | 725 | – | – | CO[C@H]1O[C@H](COS(=O)(=O)[O-])[C@@H](O[C@@H]2O[C@@H](C(=O)[O-])[C@@H](O[C@H]3O[C@H](COS(=O)(=O)[O-])[C@@H](O[C@@H]4O[C@H](C(=O)[O-])[C@@H](O[C@H]5O[C@H](COS(=O)(=O)[O-])[C@@H](O)[C@H](O)[C@H]5OS(=O)(=O)[O-])[C@H](OC)[C@H]4O)[C@H](OS(=O)(=O)[O-])[C@H]3OS(=O)(=O)[O-])[C@H](OC)[C@H]2OS(=O)(=O)[O-])[C@H](OS(=O)(=O)[O-])[C@H]1OS(=O)(=O)[O-].[Na+].[Na+].[Na+].[Na+].[Na+].[Na+].[Na+].[Na+].[Na+].[Na+].[Na+] | > 70 | >128 | 40.83 | >128 | 77.8 | < 15 | 93.1 | – | – | – | AUC [3]: 19053.2 ng·h/mL
2 | 4.8 | 1250 | 0.183 | 12400 | 6350 | 94.7 | 1 | 779 | 6750 | 0.633 | CO[C@H]1O[C@H](COS(=O)(=O)[O-])[C@@H](O[C@@H]2O[C@@H](C(=O)[O-])[C@@H](O[C@H]3O[C@H](COS(=O)(=O)[O-])[C@@H](O[C@@H]4O[C@H](C(=O)[O-])[C@@H](O[C@H]5O[C@H](COS(=O)(=O)[O-])[C@@H](O)[C@H](OS(=O)(=O)[O-])[C@H]5OS(=O)(=O)[O-])[C@H](OC)[C@H]4O)[C@H](OS(=O)(=O)[O-])[C@H]3OS(=O)(=O)[O-])[C@H](OC)[C@H]2OS(=O)(=O)[O-])[C@H](OS(=O)(=O)[O-])[C@H]1OS(=O)(=O)[O-].[Na+].[Na+].[Na+].[Na+].[Na+].[Na+].[Na+].[Na+].[Na+].[Na+].[Na+].[Na+] | – | >128 | 33.05 | >128 | – | 39.5 | – | Active | Active | Active | –
3 | 1.2 | 519 | 0.097 | 14500 | 1070 | 99.6 | 0.6 | 1910 | 1120 | 3.98 | CO[C@H]1O[C@H](COS(=O)(=O)[O-])[C@@H](O[C@@H]2O[C@@H](C(=O)[O-])[C@@H](O[C@H]3O[C@H](COS(=O)(=O)[O-])[C@@H](O[C@@H]4O[C@H](C(=O)[O-])[C@@H](O[C@H]5O[C@H](COS(=O)(=O)[O-])[C@@H](O)[C@H](O)[C@H]5NS(=O)(=O)[O-])[C@H](O)[C@H]4O)[C@H](OS(=O)(=O)[O-])[C@H]3NS(=O)(=O)[O-])[C@H](O)[C@H]2OS(=O)(=O)[O-])[C@H](O)[C@H]1NS(=O)(=O)[O-].[Na+].[Na+].[Na+].[Na+].[Na+].[Na+].[Na+].[Na+].[Na+].[Na+] [FONDAPARINUX SODIUM] | – | >128 | 51.2 | >128 | 55.7 | < 15 | 59.3 | Active | Active | – | –
4 | 15.1 | 1140 | 0.136 | 14800 | 12800 | 88.8 | 2 | 1130 | 15100 | 0.283 | CO[C@H]1O[C@H](COS(=O)(=O)[O-])[C@@H](O[C@@H]2O[C@@H](C(=O)[O-])[C@@H](O[C@H]3O[C@H](COS(=O)(=O)[O-])[C@@H](O[C@@H]4O[C@H](C(=O)[O-])[C@@H](O[C@H]5O[C@H](COS(=O)(=O)[O-])[C@@H](OC)[C@H](OS(=O)(=O)[O-])[C@H]5OS(=O)(=O)[O-])[C@H](OC)[C@H]4OC(C)=O)[C@H](OS(=O)(=O)[O-])[C@H]3OS(=O)(=O)[O-])[C@H](OC)[C@H]2OS(=O)(=O)[O-])[C@H](OS(=O)(=O)[O-])[C@H]1OS(=O)(=O)[O-].[Na+].[Na+].[Na+].[Na+].[Na+].[Na+].[Na+].[Na+].[Na+].[Na+].[Na+].[Na+] | – | >128 | 32.47 | >128 | – | 33.2 | – | Active | – | Active | Activity (Mus musculus): Active; inhibition (Rattus norvegicus [19]): Active
5 | 6.2 | 2020 | 0.131 | 12500 | 14200 | 108 | 1.5 | 788 | 15500 | 0.35 | CO[C@H]1O[C@H](COS(=O)(=O)[O-])[C@@H](O[C@@H]2O[C@@H](C(=O)[O-])[C@@H](O[C@H]3O[C@H](COS(=O)(=O)[O-])[C@@H](O[C@@H]4O[C@H](C(=O)[O-])[C@@H](O[C@H]5O[C@H](COS(=O)(=O)[O-])[C@@H](O)[C@H](OC)[C@H]5OS(=O)(=O)[O-])[C@H](OC)[C@H]4O)[C@H](OS(=O)(=O)[O-])[C@H]3OS(=O)(=O)[O-])[C@H](OC)[C@H]2OS(=O)(=O)[O-])[C@H](OS(=O)(=O)[O-])[C@H]1OS(=O)(=O)[O-].[Na+].[Na+].[Na+].[Na+].[Na+].[Na+].[Na+].[Na+].[Na+].[Na+].[Na+] | > 70 | >128 | 48.78 | >128 | 56.9 | 48.6 | 89.5 | – | – | – | inhibition (Rattus norvegicus [19]): Active

From ChEMBL document CHEMBL5154796, “Chemical synthesis and pharmacological properties of heparin pentasaccharide analogues” (Eur J Med Chem, 2022)
